Laboratory results taken from ChEMBL document CHEMBL2016547, “An efficient and convenient microwave-assisted chemical synthesis of (thio)xanthones with additional in vitro and in silico characterization” (Bioorg Med Chem, 2012).
Values after ≈ are worked out from the molar mass of the structure shown.

What was measured:
Staphylococcus aureus = assay: Antibacterial activity against Staphylococcus aureus ATCC 29213 after 20 to 22 hrs by broth microdilution method; format: functional
Method in brief: (§1)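 CLSI broth microdilution MIC. Twofold compound dilutions spanned 128-0.5 µg/mL, with azithromycin as comparator. Streptococci were grown on Columbia agar with 5% sheep blood, and their broth used 5% horse serum instead of lysed blood. H. influenzae was grown on Mueller-Hinton chocolate agar and staphylococci on Mueller-Hinton agar. Direct colony suspension gave 5x10⁴ CFU/well. Plates were read visually after 20-22 h at 37°C in ambient air.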

Jurkat = assay: Cytotoxicity against human Jurkat T cells assessed as NADH level after overnight incubation by MTS assay; format: cell-based
Method in brief: (§2)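 Cells were maintained in RPMI 1640 with 10% FBS at 37°C under 5% CO₂. Compounds were twofold serially diluted across 100-0.2 µM, and 5x10⁴ cells/well were added and incubated overnight at 37°C, 5% CO₂. MTS reagent was then added for 1 h under the same conditions, and absorbance was read at 490 nm.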

Streptococcus pneumoniae = assay: Antibacterial activity against Streptococcus pneumoniae ATCC 49619 after 20 to 22 hrs by broth microdilution method; format: functional; method in brief: as §1
Streptococcus pyogenes = assay: Antibacterial activity against Streptococcus pyogenes ATCC 700294 after 20 to 22 hrs by broth microdilution method; format: functional; conditions: M1 GAS; method in brief: as §1
Moraxella catarrhalis = assay: Antibacterial activity against Moraxella catarrhalis ATCC 23246 after 20 to 22 hrs by broth microdilution method; format: functional; method in brief: as §1
Haemophilus influenzae = assay: Antibacterial activity against Haemophilus influenzae ATCC 49247 after 20 to 22 hrs by broth microdilution method; format: functional; method in brief: as §1
HepG2 = assay: Cytotoxicity against human HepG2 cells assessed as NADH level after overnight incubation by MTS assay; format: cell-based; method in brief: as §2
Escherichia coli = assay: Antibacterial activity against Escherichia coli ATCC 25922 after 20 to 22 hrs by broth microdilution method; format: functional; method in brief: as §1

| Compound | MIC (Staphylococcus aureus) | IC50 (Jurkat) | MIC (Streptococcus pneumoniae) | MIC (Streptococcus pyogenes) | MIC (Moraxella catarrhalis) | MIC (Haemophilus influenzae) | IC50 (HepG2) | MIC (Escherichia coli) |
| --- | --- | --- | --- | --- | --- | --- | --- | --- |
| O=c1c2c(O)cccc2oc2cc(O)cc(O)c12 | 8 µg/mL (≈ 32.8 µM) | 83 µM | 128 µg/mL (≈ 524 µM) | > 128 µg/mL | 8 µg/mL (≈ 32.8 µM) | 16 µg/mL (≈ 65.5 µM) | 90 µM | > 128 µg/mL |
| CC(=O)Oc1cc(OC(C)=O)c2c(=O)c3cccc(OC(C)=O)c3oc2c1 | > 128 µg/mL | 92 µM | > 128 µg/mL | > 128 µg/mL | > 128 µg/mL | > 128 µg/mL | > 100 µM | > 128 µg/mL |
| CC(=O)Oc1ccc2c(=O)c3c(OC(C)=O)cc(OC(C)=O)cc3oc2c1 | 64 µg/mL (≈ 173 µM) | > 100 µM | > 128 µg/mL | > 128 µg/mL | 4 µg/mL (≈ 10.8 µM) | 128 µg/mL (≈ 346 µM) | > 100 µM | > 128 µg/mL |
| CC(=O)Oc1ccc2c(=O)c3c(OC(C)=O)cccc3oc2c1 | 64 µg/mL (≈ 205 µM) | > 100 µM | > 128 µg/mL | > 128 µg/mL | 16 µg/mL (≈ 51.2 µM) | 128 µg/mL (≈ 410 µM) | 90 µM | > 128 µg/mL |
| CC(=O)Oc1cccc2oc3ccccc3c(=O)c12 | > 128 µg/mL | 78 µM | > 128 µg/mL | > 128 µg/mL | 128 µg/mL (≈ 503 µM) | > 128 µg/mL | > 100 µM | > 128 µg/mL |
| O=c1c2ccccc2sc2cc(O)cc(O)c12 | 16 µg/mL (≈ 65.5 µM) | > 100 µM | > 128 µg/mL | > 128 µg/mL | 8 µg/mL (≈ 32.8 µM) | 16 µg/mL (≈ 65.5 µM) | > 100 µM | > 128 µg/mL |
| CC(=O)Oc1cc(OC(C)=O)c2c(=O)c3cc(OC(C)=O)ccc3oc2c1 | > 128 µg/mL | > 100 µM | > 128 µg/mL | > 128 µg/mL | > 128 µg/mL | > 128 µg/mL | > 100 µM | > 128 µg/mL |
| O=c1c2ccccc2oc2cc(O)cc(O)c12 | 64 µg/mL (≈ 280 µM) | > 100 µM | > 128 µg/mL | > 128 µg/mL | 16 µg/mL (≈ 70.1 µM) | 64 µg/mL (≈ 280 µM) | > 100 µM | > 128 µg/mL |
| O=c1c2ccc(O)cc2oc2cc(O)cc(O)c12 | 64 µg/mL (≈ 262 µM) | > 100 µM | > 128 µg/mL | > 128 µg/mL | 2 µg/mL (≈ 8.19 µM) | 32 µg/mL (≈ 131 µM) | > 100 µM | > 128 µg/mL |
| O=c1c2cccc(O)c2oc2cc(O)cc(O)c12 | > 128 µg/mL | > 100 µM | > 128 µg/mL | > 128 µg/mL | 16 µg/mL (≈ 65.5 µM) | > 128 µg/mL | > 100 µM | > 128 µg/mL |
| CC[C@H]1OC(=O)[C@H](C)[C@@H](O[C@H]2C[C@@](C)(OC)[C@@H](O)[C@H](C)O2)[C@H](C)[C@@H](O[C@@H]2O[C@H](C)C[C@H](N(C)C)[C@H]2O)[C@](C)(O)C[C@@H](C)CN(C)[C@H](C)[C@@H](O)[C@]1(C)O [AZITHROMYCIN] | 1 µg/mL (≈ 1.34 µM) | – | < 0.125 µg/mL | < 0.125 µg/mL | < 0.125 µg/mL | 1 µg/mL (≈ 1.34 µM) | – | 2 µg/mL (≈ 2.67 µM) |
| O=c1c2ccc(O)cc2oc2cccc(O)c12 | 32 µg/mL (≈ 140 µM) | 75 µM | > 128 µg/mL | > 128 µg/mL | 8 µg/mL (≈ 35.1 µM) | > 128 µg/mL | 93 µM | > 128 µg/mL |
| CC(=O)Oc1cc(OC(C)=O)c2c(=O)c3ccccc3oc2c1 | 128 µg/mL (≈ 410 µM) | > 100 µM | > 128 µg/mL | > 128 µg/mL | 32 µg/mL (≈ 102 µM) | 128 µg/mL (≈ 410 µM) | > 100 µM | > 128 µg/mL |
| O=c1c2ccccc2oc2cccc(O)c12 | > 128 µg/mL | > 100 µM | > 128 µg/mL | > 128 µg/mL | 128 µg/mL (≈ 603 µM) | > 128 µg/mL | > 100 µM | > 128 µg/mL |
| O=c1c2cc(O)ccc2oc2cc(O)cc(O)c12 | 128 µg/mL (≈ 524 µM) | > 100 µM | > 128 µg/mL | > 128 µg/mL | 128 µg/mL (≈ 524 µM) | > 128 µg/mL | > 100 µM | > 128 µg/mL |
| CC(=O)Oc1cc(OC(C)=O)c2c(=O)c3c(OC(C)=O)cccc3oc2c1 | 128 µg/mL (≈ 346 µM) | 62 µM | > 128 µg/mL | > 128 µg/mL | 128 µg/mL (≈ 346 µM) | > 128 µg/mL | 93 µM | > 128 µg/mL |
| CC(=O)Oc1cc(OC(C)=O)c2c(=O)c3ccccc3sc2c1 | > 128 µg/mL | > 100 µM | > 128 µg/mL | > 128 µg/mL | 64 µg/mL (≈ 195 µM) | > 128 µg/mL | > 100 µM | > 128 µg/mL |
